Screens deposited in PubChem by several laboratories.
In the library only some 2.7% were active in any assay of this set; here they are far more common.
BB579 growth dn – growth inhibitors of yeast BB579 in restrictive medium, primary screen, yeast lifespan-shortening project, S. cerevisiae. OD615, 48 h. inhibition, % at 10 µM. 0.51% of 140,000 active. AID 804, 2007;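 active = inhibition above a set limit, 3 SD over the mean compound inhibition, cut at about 44% in these data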
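Assay system – yeast BB579 (DeaD) · Dosing – single compound dose of 10 µM, 0.25% DMSO final · Detection – OD615 turbidity measurement · Buffer or medium – CSMM-D restrictive synthetic medium containing dextrose (glucose) · Benchmarks – positive control amphotericin B 10 µg/mL · Incubation – 48 h exposure, 30 °C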
RAM inhibit – inhibitors of the yeast RAM network, primary screen, dse1pr::URA3 reporter, 5-FOA selection. inhibition, % at 50 µM. S. cerevisiae dse1pr::URA3 reporter, 5-FOA growth OD615, 2 d; analog-sensitive cbk1-as2 kinase mutant strain. 1.8% of 190,000 active. AID 868, 2007;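 active = inhibition above a set limit, 3 SD over mean compound inhibition, cut at about 8.4% in these data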;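 note: 0% = DMSO-only wells with no growth and 100% = 10 µM 1-NA-PP1 full growth; inhibition rescues growth on 5-FOA so higher OD means more RAM inhibition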
Yeast lifespan up – compounds extending yeast replicative lifespan, primary screen, S. cerevisiae, OD615; S. cerevisiae growth with nicotinamide; deaD strain in restrictive glucose medium; inhibition of the nicotinamide effect, % at 10 µM; 0.68% of 130,000 active; AID 775, 2007;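 active = inhibition above a set limit, placed 3 SD over the median of all compounds, cut at about 26% in these data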;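 note: 0% = nicotinamide-treated wells and 100% = cells grown without nicotinamide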
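System: DeaD-strain S. cerevisiae / Buffer or medium: CSMM-D, restrictive glucose (dextrose) synthetic minimal medium / Probe or stimulus: nicotinamide, 1.5 mM, co-present with compound / Compound: one concentration, 10 µM, DMSO 0.25% / Incubation: 48 h compound exposure at 30 °C, humidified / Technique: optical density (absorbance) at 615 nm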
SDO1 yeast rescue – growth rescue of sdo1-depleted yeast, primary screen, S. cerevisiae, bone marrow failure model; S. cerevisiae sdo1-depleted JHY4D growth rescue, OD600 30 h; active compounds read high; pdr5 snq2 efflux-pump mutant strain; 0.21% of 140,000 active; z-score at 10 µM;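 active = z-score above 3 at both the 24 hr and the 30 hr optical density reads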;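 note: z-score against mean and SD of all compound wells on the same plate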
* hit, by the source's call; . = no result shown.

SMILES	BB579 growth dn	RAM inhibit	Yeast lifespan up	SDO1 yeast rescue
CCOC(=O)c1c(NC(=O)CSc2nc3ccccc3s2)sc(C)c1C	-45	11*	2	-0.09
COc1ccccc1C(=O)COC(=O)c1ccccc1OCC(=O)Nc1ccc(SC(F)F)cc1	-8	9.2*	4	-0.81
CCC(C(=O)OCC(=O)Nc1ccc(SC(F)F)cc1)c1ccccc1 (stereo not drawn)	-24	8.4*	-1	-1.1
CCOc1ccc2nc(SCc3ccc(CC(=O)O)cc3)c(C#N)cc2c1	.	9.5*	.	.
COCCOC(=O)/C(=C/c1ccc(OC(=O)c2ccccc2)cc1)C(C)=O	-44	-1	39*	-0.97
COc1ccc(CCNc2oc(-c3ccc(OC)c(OC)c3)nc2C#N)cc1	-35	11*	-23	-1.6
COc1ccc(/C=C2\CCCC3C2=NN(C(=O)CSc2ncn[nH]2)C3c2ccc(OC)cc2)cc1 (stereo not drawn)	-28	8.4*	-1	-0.83
Cc1ccc(O)c(-c2cc(-c3cccc(F)c3)n[nH]2)c1	99*	0	-13	-2.2
COc1ccc(N=C(NN)c2ccc3ccccc3n2)cc1	3	0	0	2.4
COC(=O)CCCCC1SCC(NC(=O)c2ccccc2)C1=O (stereo not drawn)	.	2	.	.
CC(=O)NCCc1nc2ccccc2n1CCc1ccccc1	.	0	.	.
Cc1ccc(-c2cc(C(=O)N3N=C(C(F)F)CC3(O)C(F)F)c3ccccc3n2)cc1C (stereo not drawn)	68*	-1	-8	-2.8
O=C(NCc1ccc(Cl)cc1)c1ccccc1CCc1ccccc1	-9	5	41*	-1.3
C/C(=N/NC(=O)CNC(=O)/C=C/c1ccco1)c1ccc(Cl)cc1	.	1	.	.
Cc1ccc(C)c(SCC(=O)OC/C(O)=C(\C#N)c2nc3ccccc3[nH]2)c1	.	8.5*	.	.
Cn1c(N)c(C(=O)c2ccc(F)cc2F)c(=O)n(C)c1=O	-20	0	40*	0.47
CN1CCN(C(=O)c2ccccc2-c2nc(-c3ccccc3)no2)CC1	-31	1	1	-0.18
CC1=CC2=NC(=O)/C(=C\c3cccn3CCOc3cc(C)ccc3C)C(=N)N2O1	-11	5	-3	-1.2
O=C(NNC(=O)C(O)(c1ccccc1)c1ccccc1)C1CC1	.	1	.	.
O=C(CSc1cn(Cc2cccc(F)c2)c2ccccc12)NCc1ccc(F)cc1	-16	9.9*	6	-0.54
O=C(NN1C(=O)c2ccccc2NC1c1ccccc1OCc1ccccc1)c1ccncc1 (stereo not drawn)	-41	0	29*	-0.18
CC(=O)Nc1ccc(S(=O)(=O)NCCc2ccccn2)cc1	.	0	.	.
c1ccc(-c2ccc(C3=Nn4c(nnc4-c4cc(-c5ccccc5)n[nH]4)SC3)cc2)cc1	-77	4	-14	1.2
COc1ccc(Br)cc1C1Nc2ccccc2C(=O)N1NC(=O)c1ccncc1 (stereo not drawn)	16	0	-5	1.3
NC(=O)CSc1cn(Cc2ccc(F)cc2)c2ccccc12	.	4	.	.
SMILES	BB579 growth dn	RAM inhibit	Yeast lifespan up	SDO1 yeast rescue
COc1ccc(CNc2oc(COc3ccccc3)nc2C#N)cc1	-16	5	-9	-0.23
O=C(CN1CCN(c2ccc(F)cc2)CC1)Nc1ccccc1[N+](=O)[O-]	.	2	.	.
Cc1ccc(-c2nc(N)sc2-c2ccccc2)cc1C	79*	-1	-6	-2.2
CCOC(=O)C1=C(c2ccccc2)O/C(=C(\C(=O)OC)C(F)(F)F)S1	-38	11*	6	1.1
O=Cc1c(Sc2ccccc2)nc2ccccn2c1=O	65*	3	-19	-0.63
CC(C)N(C(=O)COC(=O)c1cccc(C(=O)OCC(=O)N(C(C)C)C(C)C)n1)C(C)C	.	1	.	.
COc1ccc(-c2nc(C(N)=O)c3[nH]c(=O)n(-c4cccc(Cl)c4)c3n2)cc1OC	-23	3	-4	-1.6
O=S(=O)(Nc1cccc(-c2nc3cccnc3s2)c1)c1ccc2c(c1)OCCO2	-38	6	-5	-2.9
Oc1ccc(N=Nc2n[nH]c(-c3ccc(Br)cc3)n2)cc1	-35	8.8*	3	0.44
CCOc1ccc(N(CC(=O)Nc2cccc(N(C)S(C)(=O)=O)c2)S(=O)(=O)c2ccccc2)cc1	-38	9.6*	-5	0.29
Cc1ccccc1CSc1nc(-c2ccccc2)cc(=O)[nH]1	-17	4	4	0.25
O=C(CCSc1nc(-c2ccco2)cc(C(F)(F)F)n1)NCc1cccs1	-32	10*	.	-0.76
COc1ccc(-c2nnc(COc3ccc4ccccc4c3)o2)cc1OC	-18	9.7*	-7	-0.68
